# Results taken from ChEMBL document CHEMBL1166003, “Triterpene glycosides from Curculigo orchioides and their cytotoxic activity” (J Nat Prod, 2010).
# The source made the active and inactive calls. The rule behind the calls is not given here.
# Experiments:
# HL-60 [1] = assay: Cytotoxicity against human HL60 cells at 20 uM after 72 hrs by MTT assay; assay type: functional, cell-based
# HL-60 [2] = assay: Cytotoxicity against human HL60 cells after 72 hrs by MTT assay; assay type: functional, cell-based; details: HL-60, 72 h
# Outline: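 HL-60 (JCRB 0085) kept in RPMI 1640 with 10% heat-inactivated FBS, penicillin/streptomycin, 37 °C, 5% CO2. Seeded at 4 × 10^4 cells/mL, preincubated 24 h, then dosed from EtOH-H2O (1:1) to final 0.01-20 µg/mL; vehicle-only controls. After 72 h, modified MTT read-out: MTT 4 h, centrifugation, formazan dissolved in DMSO, A550. Triplicate; IC50 taken as 50% reduction of viable cells.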
# ACHN = assay: Growth inhibition of human ACHN cells after 48 hrs by SRB assay; assay type: functional
# Outline: (§1)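 Part of a 39-line human cancer cell panel, run by a modified NCI method. Cells were plated at suitable density in RPMI 1640 with 5% FBS and left to attach overnight before compound addition. Read-out was GI50.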
# HCC 2998 = assay: Growth inhibition of human HCC2998 cells after 48 hrs by SRB assay; assay type: functional; details: HCC 2998, 48 h; outline: as §1
# SF-295 = assay: Growth inhibition of human SF295 cells after 48 hrs by SRB assay; assay type: functional; details: SF-295, 48 h; outline: as §1
# HT-29 = assay: Growth inhibition of human HT-29 cells after 48 hrs by SRB assay; assay type: functional; details: HT-29, 48 h; outline: as §1
# SNB-78 = assay: Growth inhibition of human SNB78 cells after 48 hrs by SRB assay; assay type: functional; details: SNB-78, 48 h; outline: as §1
# LOX IMVI = assay: Growth inhibition of human LOXIMVI cells after 48 hrs by SRB assay; assay type: functional; outline: as §1
# MKN-7 = assay: Growth inhibition of human MKN7 cells after 48 hrs by SRB assay; assay type: functional; details: MKN-7, 48 h; outline: as §1
# PC-3 = assay: Growth inhibition of human PC3 cells after 48 hrs by SRB assay; assay type: functional; details: PC-3, 48 h; outline: as §1
# DMS-273 = assay: Growth inhibition of human DMS273 cells after 48 hrs by SRB assay; assay type: functional; details: DMS-273, 48 h; outline: as §1
# NCI-H522 = assay: Growth inhibition of human NCI-H522 cells after 48 hrs by SRB assay; assay type: functional; details: NCI-H522, 48 h; outline: as §1
# MDA-MB-231 = assay: Growth inhibition of human MDA-MB-231 cells after 48 hrs by SRB assay; assay type: functional; details: MDA-MB-231, 48 h; outline: as §1
# NCI-H23 = assay: Growth inhibition of human NCI-H23 cells after 48 hrs by SRB assay; assay type: functional; details: NCI-H23, 48 h; outline: as §1
# DMS-114 = assay: Growth inhibition of human DMS114 cells after 48 hrs by SRB assay; assay type: functional; details: DMS-114, 48 h; outline: as §1
# OVCAR-8 = assay: Growth inhibition of human OVCAR8 cells after 48 hrs by SRB assay; assay type: functional; details: OVCAR-8, 48 h; outline: as §1
# SNB-75 = assay: Growth inhibition of human SNB75 cells after 48 hrs by SRB assay; assay type: functional; details: SNB-75, 48 h; outline: as §1
# [3] = Growth inhibition of human RXF631L cells after 48 hrs by SRB assay; assay type: functional; details: RXF 631, 48 h; outline: as §1
# [4] = Growth inhibition of human HBC4 cells after 48 hrs by SRB assay; assay type: functional; details: HBC4, 48 h; outline: as §1
# OVCAR-3 = assay: Growth inhibition of human OVCAR-3 cells after 48 hrs by SRB assay; assay type: functional; details: OVCAR-3, 48 h; outline: as §1
# OVCAR-5 = assay: Growth inhibition of human OVCAR5 cells after 48 hrs by SRB assay; assay type: functional; details: OVCAR-5, 48 h; outline: as §1
# St-4 = assay: Growth inhibition of human St-4 cells after 48 hrs by SRB assay; assay type: functional; details: St-4, 48 h; outline: as §1
# HCT-15 = assay: Growth inhibition of human HCT15 cells after 48 hrs by SRB assay; assay type: functional; details: HCT-15, 48 h; outline: as §1
# A549 = assay: Growth inhibition of human A549 cells after 48 hrs by SRB assay; assay type: functional; details: A549, 48 h; outline: as §1
# [5] = Growth inhibition of human HBC5 cells after 48 hrs by SRB assay; assay type: functional; details: HBC5, 48 h; outline: as §1
# SK-OV-3 = assay: Growth inhibition of human SKOV3 cells after 48 hrs by SRB assay; assay type: functional; details: SK-OV-3, 48 h; outline: as §1
# NCI-H460 = assay: Growth inhibition of human NCI-H460 cells after 48 hrs by SRB assay; assay type: functional; details: NCI-H460, 48 h; outline: as §1
# DU-145 = assay: Growth inhibition of human DU145 cells after 48 hrs by SRB assay; assay type: functional; details: DU-145, 48 h; outline: as §1
# MCF7 = assay: Growth inhibition of human MCF7 cells after 48 hrs by SRB assay; assay type: functional; details: MCF7, 48 h; outline: as §1
# MKN-74 = assay: Growth inhibition of human MKN74 cells after 48 hrs by SRB assay; assay type: functional; details: MKN-74, 48 h; outline: as §1
# MKN-45 = assay: Growth inhibition of human MKN45 cells after 48 hrs by SRB assay; assay type: functional; details: MKN-45, 48 h; outline: as §1
# U-251 = assay: Growth inhibition of human U251 cells after 48 hrs by SRB assay; assay type: functional; details: U-251, 48 h; outline: as §1
# SF-268 = assay: Growth inhibition of human SF268 cells after 48 hrs by SRB assay; assay type: functional; details: SF-268, 48 h; outline: as §1
# OVCAR-4 = assay: Growth inhibition of human OVCAR4 cells after 48 hrs by SRB assay; assay type: functional; details: OVCAR-4, 48 h; outline: as §1
# KM12 = assay: Growth inhibition of human KM12 cells after 48 hrs by SRB assay; assay type: functional; details: KM12, 48 h; outline: as §1
# [6] = Growth inhibition of human MKN1 cells after 48 hrs by SRB assay; assay type: functional; details: MKN-1, 48 h; outline: as §1
# SF-539 = assay: Growth inhibition of human SF539 cells after 48 hrs by SRB assay; assay type: functional; details: SF-539, 48 h; outline: as §1
# MKN-28 = assay: Growth inhibition of human MKN28 cells after 48 hrs by SRB assay; assay type: functional; details: MKN-28, 48 h; outline: as §1
# [7] = Growth inhibition of human BSY1 cells after 48 hrs by SRB assay; assay type: functional; details: BSY-1, 48 h; outline: as §1
# NCI-H226 = assay: Growth inhibition of human NCI-H226 cells after 48 hrs by SRB assay; assay type: functional; details: NCI-H226, 48 h; outline: as §1
# HCT-116 = assay: Growth inhibition of human HCT116 cells after 48 hrs by SRB assay; assay type: functional; details: HCT-116, 48 h; outline: as §1
compound,measurement,setting,value
CC(C)C(=O)CC[C@@H](C)[C@H]1[C@@H](O)C[C@@]2(C)[C@@H]3CC[C@H]4C(C)(C)[C@@H](O[C@@H]5O[C@H](CO)[C@@H](O)[C@H](O)[C@H]5O[C@@H]5O[C@@H](C)[C@H](O)[C@@H](O)[C@H]5O)CC[C@@]45C[C@@]35C[C@H](O)[C@]12C,inhibition,HL-60 [1],inactive
CC(C)C(=O)CC[C@@H](C)[C@H]1[C@@H](O)C[C@@]2(C)[C@@H]3CC[C@H]4C(C)(C)[C@@H](O[C@@H]5O[C@H](CO)[C@@H](O)[C@H](O)[C@H]5O[C@@H]5O[C@H](CO)[C@@H](O)[C@H](O)[C@H]5O)CC[C@@]45C[C@@]35C[C@H](O)[C@]12C,inhibition,HL-60 [1],inactive
CC(C)C(=O)CC[C@@H](C)[C@H]1[C@@H](O)C[C@@]2(C)[C@@H]3CC[C@H]4C(C)(C)[C@@H](O[C@@H]5O[C@H](CO[C@@H]6O[C@H](CO)[C@@H](O)[C@H](O)[C@H]6O)[C@@H](O)[C@H](O)[C@H]5O)CC[C@@]45C[C@@]35C[C@H](O)[C@]12C,inhibition,HL-60 [1],inactive
CC(C)C(=O)CC[C@@H](C)[C@H]1[C@@H](O)C[C@@]2(C)[C@@H]3CC[C@H]4C(C)(C)[C@@H](O[C@@H]5O[C@H](CO)[C@@H](O)[C@H](O)[C@H]5O)CC[C@@]45C[C@@]35C[C@H](O)[C@]12C,IC50,HL-60 [2],9 µM
CC(C)C(=O)CC[C@@H](C)[C@H]1[C@@H](O)C[C@@]2(C)[C@@H]3CC[C@H]4C(C)(C)[C@@H](O[C@@H]5O[C@H](CO)[C@@H](O)[C@H](O)[C@H]5O[C@@H]5O[C@@H](C)[C@H](O)[C@@H](O[C@@H]6O[C@H](CO)[C@@H](O)[C@H](O)[C@H]6O)[C@H]5O)CC[C@@]45C[C@@]35C[C@H](O)[C@]12C,inhibition,HL-60 [1],inactive
CC(C)C(=O)CC[C@@H](C)[C@H]1[C@@H](O)C[C@@]2(C)[C@@H]3CC[C@H]4C(C)(C)[C@@H](O)CC[C@@]45C[C@@]35C[C@H](O)[C@]12C,GI50,ACHN,2 µM
same,GI50,HCC 2998,16.6 µM
same,GI50,SF-295,2.09 µM
same,GI50,HT-29,3.31 µM
same,GI50,SNB-78,5.01 µM
same,GI50,LOX IMVI,1.55 µM
same,GI50,MKN-7,1.91 µM
same,GI50,PC-3,14.8 µM
same,GI50,DMS-273,2.09 µM
same,GI50,NCI-H522,2.88 µM
same,GI50,MDA-MB-231,2 µM
same,GI50,NCI-H23,3.09 µM
same,GI50,DMS-114,1.78 µM
same,GI50,OVCAR-8,1.55 µM
same,GI50,SNB-75,3.8 µM
same,GI50,[3],1.78 µM
same,GI50,[4],3.16 µM
same,GI50,OVCAR-3,3.24 µM
same,GI50,OVCAR-5,4.79 µM
same,GI50,St-4,2.75 µM
same,GI50,HCT-15,3.47 µM
same,GI50,A549,2.69 µM
same,GI50,[5],2.88 µM
same,GI50,SK-OV-3,4.79 µM
same,GI50,NCI-H460,2.24 µM
same,GI50,DU-145,2.09 µM
same,GI50,MCF7,3.8 µM
same,IC50,HL-60 [2],1.8 µM
same,GI50,MKN-74,2.19 µM
same,GI50,MKN-45,64.6 µM
same,GI50,U-251,2.19 µM
same,GI50,SF-268,1.38 µM
same,GI50,OVCAR-4,2.4 µM
same,GI50,KM12,6.17 µM
same,GI50,[6],2.57 µM
same,GI50,SF-539,2.14 µM
same,GI50,MKN-28,2.04 µM
same,GI50,[7],1.95 µM
same,GI50,NCI-H226,2.75 µM
same,GI50,HCT-116,2.4 µM
CC(C)C(=O)CC[C@@H](C)[C@H]1[C@@H](O)C[C@@]2(C)[C@@H]3CC[C@H]4C(C)(C)[C@@H](O[C@@H]5O[C@H](CO)[C@@H](O)[C@H](O)[C@H]5O[C@@H]5O[C@H](CO)[C@@H](O)[C@H](O[C@@H]6O[C@H](CO)[C@@H](O)[C@H](O)[C@H]6O)[C@H]5O)CC[C@@]45C[C@@]35C[C@H](O)[C@]12C,inhibition,HL-60 [1],inactive
